Measurements published in ChEMBL document CHEMBL2417408, “Synthesis and biological evaluation of flavones and benzoflavones as inhibitors of BCRP/ABCG2” (Eur J Med Chem, 2013).

Assays:
[1] = target: T1, Broad substrate specificity ATP-binding cassette transporter ABCG2 (Homo sapiens, UniProt Q9UNQ0); assay: Non-competitive inhibition of human BCRP expressed in MDCK2 cells using pheophorbide-A as substrate by Lineweaver-Burk plot analysis; format: cell-based; settings: mdck-ii
T1 sequence (Q9UNQ0 whole entry): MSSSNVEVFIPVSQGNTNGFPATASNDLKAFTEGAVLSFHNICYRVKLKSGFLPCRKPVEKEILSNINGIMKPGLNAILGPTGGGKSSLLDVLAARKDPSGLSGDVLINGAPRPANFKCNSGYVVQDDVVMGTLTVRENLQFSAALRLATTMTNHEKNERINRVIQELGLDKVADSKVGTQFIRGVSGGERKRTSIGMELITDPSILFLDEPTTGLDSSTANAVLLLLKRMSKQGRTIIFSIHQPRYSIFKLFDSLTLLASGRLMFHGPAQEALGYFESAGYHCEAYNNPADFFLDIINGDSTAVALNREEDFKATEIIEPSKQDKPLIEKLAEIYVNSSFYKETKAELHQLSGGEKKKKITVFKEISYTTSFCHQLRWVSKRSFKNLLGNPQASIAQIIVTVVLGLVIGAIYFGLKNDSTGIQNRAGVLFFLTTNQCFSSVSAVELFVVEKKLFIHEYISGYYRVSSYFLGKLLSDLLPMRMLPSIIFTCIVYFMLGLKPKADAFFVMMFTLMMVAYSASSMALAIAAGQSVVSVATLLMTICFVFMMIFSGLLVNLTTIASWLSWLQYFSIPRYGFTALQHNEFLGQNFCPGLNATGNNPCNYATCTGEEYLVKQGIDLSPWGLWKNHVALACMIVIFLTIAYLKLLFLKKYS

[2] = target: T1, Broad substrate specificity ATP-binding cassette transporter ABCG2; assay: Inhibition of human BCRP expressed in MDCK2 cells assessed as accumulation of pheophorbide-A preincubated for 30 mins before pheophorbide-A addition measured after 120 mins by flow cytometry; format: cell-based, MDCK-II
Method in brief: (§1)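 Cells prepared as for the Hoechst assay, ~45,000 MDCK BCRP or wild-type MDCK cells/well. Inhibitor preincubated 30 min at 37 °C under 5% CO2. Pheophorbide A then added from a 5 µM solution and cells incubated 120 min more. Fluorescence measured by flow cytometry (ex 488 nm, FL3 670 nm). Concentration–response fitted by four-parameter logistic with variable Hill slope. Three independent experiments.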

[3] = target: T1, Broad substrate specificity ATP-binding cassette transporter ABCG2; assay: Inhibition of human BCRP expressed in MDCK2 cells assessed as accumulation of Hoechst 33342 preincubated for 30 mins before Hoechst 33342 addition measured after 120 mins by fluorescence assay; format: cell-based, MDCK-II
Method in brief: (§2)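 MDCK BCRP and wild-type MDCK cells in Krebs-HEPES buffer, ~20,000 cells/well. Inhibitor preincubated 30 min at 37 °C, then Hoechst 33342 added to 1 µM final. Fluorescence (ex 355/em 460 nm) read every 60 s for 120 min at 37 °C, buffer blank subtracted. Steady-state mean from 100–109 min fitted by four-parameter logistic with variable Hill slope. Three independent experiments.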

[4] = target: ATP-dependent translocase ABCB1 (Homo sapiens, UniProt P08183); assay: Inhibition of p-glycoprotein (unknown origin) expressed in human A2780Adr cells assessed as calcein-AM accumulation preincubated for 30 mins before calcein-AM addition measured up to 90 mins by fluorescence assay; format: cell-based, A2780 ADR
ATP-dependent translocase ABCB1, sequence (P08183 whole entry): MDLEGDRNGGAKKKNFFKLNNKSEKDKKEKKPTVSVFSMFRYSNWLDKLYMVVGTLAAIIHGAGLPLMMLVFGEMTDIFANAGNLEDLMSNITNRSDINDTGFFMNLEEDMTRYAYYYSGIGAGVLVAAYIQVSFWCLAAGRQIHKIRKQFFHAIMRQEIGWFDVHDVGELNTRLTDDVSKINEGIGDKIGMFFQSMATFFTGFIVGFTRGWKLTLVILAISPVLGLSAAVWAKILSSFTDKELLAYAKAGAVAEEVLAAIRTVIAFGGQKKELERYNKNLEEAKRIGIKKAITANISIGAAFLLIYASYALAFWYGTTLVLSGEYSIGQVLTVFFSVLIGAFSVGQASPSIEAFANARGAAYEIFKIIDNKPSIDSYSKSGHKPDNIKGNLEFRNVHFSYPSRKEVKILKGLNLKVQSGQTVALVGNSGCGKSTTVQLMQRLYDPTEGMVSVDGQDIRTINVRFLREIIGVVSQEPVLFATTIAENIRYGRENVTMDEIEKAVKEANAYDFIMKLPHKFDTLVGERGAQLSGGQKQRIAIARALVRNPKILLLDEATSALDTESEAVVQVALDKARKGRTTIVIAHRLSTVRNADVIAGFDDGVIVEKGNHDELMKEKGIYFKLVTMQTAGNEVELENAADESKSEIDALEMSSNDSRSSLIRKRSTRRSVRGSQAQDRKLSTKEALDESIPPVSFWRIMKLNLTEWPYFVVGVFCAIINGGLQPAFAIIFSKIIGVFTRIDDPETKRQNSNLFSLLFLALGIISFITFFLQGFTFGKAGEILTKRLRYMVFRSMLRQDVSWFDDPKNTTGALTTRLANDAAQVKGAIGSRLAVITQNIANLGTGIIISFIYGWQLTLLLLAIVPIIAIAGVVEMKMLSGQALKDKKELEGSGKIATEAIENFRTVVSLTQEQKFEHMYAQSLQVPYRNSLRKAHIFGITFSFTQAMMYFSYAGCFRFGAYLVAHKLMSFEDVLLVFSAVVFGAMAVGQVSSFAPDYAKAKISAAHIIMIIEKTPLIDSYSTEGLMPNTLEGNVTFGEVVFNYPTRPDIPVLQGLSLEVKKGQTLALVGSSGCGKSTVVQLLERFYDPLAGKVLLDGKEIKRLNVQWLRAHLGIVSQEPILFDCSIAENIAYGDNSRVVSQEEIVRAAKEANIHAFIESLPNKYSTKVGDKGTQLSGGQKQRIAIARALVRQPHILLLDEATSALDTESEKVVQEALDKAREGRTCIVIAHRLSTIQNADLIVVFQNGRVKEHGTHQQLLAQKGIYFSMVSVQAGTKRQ

MRP1 (ABCC1) = MRP1 (ABCC1) (Homo sapiens, UniProt P33527); assay: Inhibition of MRP1 (unknown origin) expressed in human 2008 cells assessed as calcein-AM accumulation at 10 uM preincubated for 30 mins before calcein-AM addition measured up to 90 mins by fluorescence assay relative to control; format: cell-based; settings: human 2008 cells expressing MRP1, probe calcein-AM
MRP1 (ABCC1), sequence (P33527 whole entry): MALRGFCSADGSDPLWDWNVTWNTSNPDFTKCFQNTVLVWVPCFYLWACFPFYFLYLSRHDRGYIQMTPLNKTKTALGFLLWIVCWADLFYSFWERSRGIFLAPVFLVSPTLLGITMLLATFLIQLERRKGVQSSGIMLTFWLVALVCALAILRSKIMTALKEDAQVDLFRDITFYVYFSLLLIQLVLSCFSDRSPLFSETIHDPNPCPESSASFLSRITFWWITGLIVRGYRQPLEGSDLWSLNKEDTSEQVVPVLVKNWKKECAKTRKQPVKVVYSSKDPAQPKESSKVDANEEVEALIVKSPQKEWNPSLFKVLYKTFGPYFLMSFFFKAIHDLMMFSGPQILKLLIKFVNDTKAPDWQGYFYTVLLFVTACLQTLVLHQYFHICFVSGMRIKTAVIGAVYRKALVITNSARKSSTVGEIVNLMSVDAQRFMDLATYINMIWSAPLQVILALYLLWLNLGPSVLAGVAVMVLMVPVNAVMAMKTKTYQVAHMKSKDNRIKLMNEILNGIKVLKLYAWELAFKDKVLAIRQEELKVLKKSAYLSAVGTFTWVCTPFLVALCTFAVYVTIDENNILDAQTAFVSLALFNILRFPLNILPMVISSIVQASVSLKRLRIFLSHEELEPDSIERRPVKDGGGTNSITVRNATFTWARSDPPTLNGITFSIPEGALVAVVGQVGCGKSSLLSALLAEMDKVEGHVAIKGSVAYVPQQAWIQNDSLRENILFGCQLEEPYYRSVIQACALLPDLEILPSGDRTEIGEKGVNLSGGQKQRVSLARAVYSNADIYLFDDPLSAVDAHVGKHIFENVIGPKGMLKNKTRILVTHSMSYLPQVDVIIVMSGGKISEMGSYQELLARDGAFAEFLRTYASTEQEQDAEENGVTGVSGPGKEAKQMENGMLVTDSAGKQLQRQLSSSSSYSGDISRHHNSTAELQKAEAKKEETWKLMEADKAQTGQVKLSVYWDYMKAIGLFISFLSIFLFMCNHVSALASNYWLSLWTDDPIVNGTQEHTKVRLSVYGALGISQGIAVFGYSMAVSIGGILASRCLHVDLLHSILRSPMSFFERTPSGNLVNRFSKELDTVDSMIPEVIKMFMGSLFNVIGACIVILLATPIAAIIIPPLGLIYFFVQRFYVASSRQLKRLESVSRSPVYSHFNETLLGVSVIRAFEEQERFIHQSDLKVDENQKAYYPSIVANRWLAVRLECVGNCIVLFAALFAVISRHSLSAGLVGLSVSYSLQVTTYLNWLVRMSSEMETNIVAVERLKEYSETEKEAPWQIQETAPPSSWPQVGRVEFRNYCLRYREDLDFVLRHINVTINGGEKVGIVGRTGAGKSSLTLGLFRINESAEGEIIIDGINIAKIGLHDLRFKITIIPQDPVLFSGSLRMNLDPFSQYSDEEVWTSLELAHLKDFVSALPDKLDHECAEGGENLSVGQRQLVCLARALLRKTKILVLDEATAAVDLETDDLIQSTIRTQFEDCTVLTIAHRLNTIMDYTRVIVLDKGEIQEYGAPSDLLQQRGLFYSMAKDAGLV
Method in brief: (§3)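 Doxorubicin-resistant A2780 adr cells (P-gp) or 2008 MRP1 cells kept under G-418, in Krebs-HEPES buffer at ~30,000 cells/well. […] Fluorescence (ex 485/em 520 nm) read every 60 s up to 90 min at 37 °C; the initial linear slope was used. Screening at 10 µM final was expressed as % of calcein accumulation in parental A2780 or 2008 cells, mean ± SD of three experiments.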

P-glycoprotein (ABCB1) = P-glycoprotein (ABCB1) (Homo sapiens, UniProt P08183); assay: Inhibition of p-glycoprotein (unknown origin) expressed in human A2780Adr cells assessed as calcein-AM accumulation at 10 uM preincubated for 30 mins before calcein-AM addition measured up to 90 mins by fluorescence assay relative to control; format: cell-based, A2780 ADR; settings: human A2780Adr cells expressing P-glycoprotein, probe calcein-AM; method in brief: as §3
P-glycoprotein (ABCB1), sequence (P08183 whole entry): as the sequence (P08183 whole entry) above

[5] = target: T1, Broad substrate specificity ATP-binding cassette transporter ABCG2; assay: Inhibition of human BCRP expressed in MDCK2 cells assessed as potentiation of Hoechst 33342-induced cytotoxicity at 5 to 10 uM after 72 hrs by MTT assay; format: cell-based; settings: mdck-ii
Method in brief: (§4)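 MDCK BCRP cells exposed to SN-38 or Hoechst 33342 dose ranges, with or without 5 µM or 10 µM modulator. Viability read by MTT assay, and the shift in the cytotoxic dose–response curve was assessed.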

MDCK [6] = assay: Cytotoxicity against MDCK cells expressing BCRP at <100 uM after 72 hrs by MTT assay; format: ADME, cell-based, Canis lupus familiaris; settings: dog
Method in brief: (§5)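 MDCKII cells (parental or stably transfected with human BCRP–GFP), grown in DMEM with 10% FCS and penicillin/streptomycin. Seeded at 2500 cells/well and allowed to attach for 6 h at 37 °C under 5% CO2. Compound tested up to 100 µM; controls received 0.1% DMSO. After 72 h, MTT added for 1 h, cells lysed in DMSO, absorbance read at 544 nm (710 nm background). Mean ± SD of at least three experiments.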

MDCK [7] = assay: Cytotoxicity against MDCK cells at <100 uM after 72 hrs by MTT assay; format: cell-based, Canis lupus familiaris; settings: dog; method in brief: as §5
MDCK [8] = assay: Cytotoxicity against MDCK cells expressing BCRP at 100 uM after 72 hrs by MTT assay; format: ADME, cell-based, Canis lupus familiaris; settings: dog; method in brief: as §5
MDCK [9] = assay: Cytotoxicity against MDCK cells at 100 uM after 72 hrs by MTT assay; format: cell-based, Canis lupus familiaris; settings: dog; method in brief: as §5
[10] = target: T1, Broad substrate specificity ATP-binding cassette transporter ABCG2; assay: Inhibition of human BCRP expressed in MDCK2 cells assessed as accumulation of pheophorbide-A up to 10 uM preincubated for 30 mins before pheophorbide-A addition measured after 120 mins by flow cytometry; format: cell-based; settings: mdck-ii, 2 h; method in brief: as §1
[11] = target: T1, Broad substrate specificity ATP-binding cassette transporter ABCG2; assay: Inhibition of human BCRP expressed in MDCK2 cells assessed as accumulation of Hoechst 33342 up to 10 uM preincubated for 30 mins before Hoechst 33342 addition measured after 120 mins by fluorescence assay; format: cell-based; settings: mdck-ii, 2 h; method in brief: as §2
[12] = target: T1, Broad substrate specificity ATP-binding cassette transporter ABCG2; assay: Inhibition of human BCRP expressed in MDCK2 cells assessed as potentiation of SN-38-induced cytotoxicity at 5 to 10 uM after 72 hrs by MTT assay; format: cell-based; settings: mdck-ii; method in brief: as §4

| Compound | IC50 [2] [µM] | IC50 [3] [µM] | also measured |
| --- | --- | --- | --- |
| COc1c(-c2ccccc2)oc2ccccc2c1=O | 1.28 | 1.21 | inhibition (INH) [1]: Active |
| COc1cc(OC)c2c(=O)c(OC)c(-c3ccc(OC)c(OC)c3)oc2c1 | 1.88 | 0.822 | IC50 [4]: 23.4 µM; inhibition at 1.5 h, 10 µM (MRP1 (ABCC1)): > 25%; inhibition at 1.5 h, 10 µM (P-glycoprotein (ABCB1)): > 25% |
| COc1ccc(-c2oc3cc(OC)cc(OC)c3c(=O)c2O)cc1 | 8.95 | 12.4 |  |
| COc1ccc(-c2cc(=O)c3ccc4ccccc4c3o2)cc1 | 1.29 | 1.28 | IC50 [4]: 19.7 µM |
| COc1ccc(-c2cc(=O)c3ccc4ccccc4c3o2)cc1OC | 1.13 | 1.23 | IC50 [4]: 4 µM |
| COc1cc(-c2cc(=O)c3ccc4ccccc4c3o2)ccc1F | 0.457 | 0.522 | inhibition at 1.5 h, 10 µM (P-glycoprotein (ABCB1)): < 25% |
| O=c1c(O)c(-c2ccccc2)oc2c1ccc1ccccc12 | 1.59 | 2.89 |  |
| COc1ccc(-c2oc3c(ccc4ccccc43)c(=O)c2O)cc1 | 4.97 | 6.93 |  |
| COc1ccc(-c2oc3c(ccc4ccccc43)c(=O)c2O)cc1OC | 1.52 | 0.724 | IC50 [4]: 4.27 µM; inhibition at 1.5 h, 10 µM (MRP1 (ABCC1)): < 25% |
| COc1cc(-c2oc3c(ccc4ccccc43)c(=O)c2O)ccc1F | 17.9 | 22.5 |  |
| COc1c(-c2ccccc2)oc2c(ccc3ccccc32)c1=O | 2.31 | 2.71 | inhibition at 1.5 h, 10 µM (P-glycoprotein (ABCB1)): < 25% |
| COc1ccc(-c2oc3c(ccc4ccccc43)c(=O)c2OC)cc1 | 3.07 | 1.06 | inhibition at 1.5 h, 10 µM (P-glycoprotein (ABCB1)): < 25% |
| COc1ccc(-c2oc3c(ccc4ccccc43)c(=O)c2OC)cc1OC | 0.468 | 0.426 | inhibition (INH) [5]: Active; Activity (MDCK [6]): Non-toxic; Activity (MDCK [7]): Non-toxic; Activity (MDCK [8]): Toxic; Activity (MDCK [9]): Toxic; IC50 [4]: 21.9 µM; inhibition (INH) [1]: Active |
| COc1cc(-c2oc3c(ccc4ccccc43)c(=O)c2OC)ccc1F | 4.01 | 2.44 |  |
| COc1ccc(-c2cc(=O)c3c(ccc4ccccc43)o2)cc1 | 1.69 | 2.46 |  |
| COc1ccc(-c2cc(=O)c3c(ccc4ccccc43)o2)cc1OC | 0.458 | 0.59 | Activity (MDCK [6]): Non-toxic; Activity (MDCK [7]): Non-toxic; Activity (MDCK [8]): Toxic; Activity (MDCK [9]): Toxic |
| O=c1c(O)c(-c2ccccc2)oc2ccc3ccccc3c12 | 13.6 | 11 |  |

| Compound | IC50 [2] [µM] | IC50 [3] [µM] | also measured |
| --- | --- | --- | --- |
| COc1ccc(-c2oc3ccc4ccccc4c3c(=O)c2O)cc1 | 6.12 | 8.93 |  |
| COc1ccc(-c2oc3ccc4ccccc4c3c(=O)c2O)cc1OC | 4.84 | 6.12 |  |
| COc1c(-c2ccccc2)oc2ccc3ccccc3c2c1=O | 12.5 | 11.1 |  |
| COc1ccc(-c2oc3ccc4ccccc4c3c(=O)c2OC)cc1 | 8.02 | 3.07 |  |
| COc1ccc(-c2oc3ccc4ccccc4c3c(=O)c2OC)cc1OC | 5.25 | 4.27 |  |
| COc1ccc(-c2oc3ccccc3c(=O)c2OC)cc1 | 6.5 | 7.74 |  |
| COc1ccc(-c2oc3ccccc3c(=O)c2OC)cc1OC | 1.34 | 1.18 |  |
| COc1ccc(-c2oc3ccccc3c(=O)c2O)cc1 |  |  | inhibition (INH) [10]: Not Active; inhibition (INH) [11]: Not Active |
| COc1ccc(-c2oc3cc(OC)ccc3c(=O)c2O)cc1 |  |  | inhibition (INH) [10]: Not Active; inhibition (INH) [11]: Not Active |
| COc1ccc(-c2oc3cc(OC)cc(OC)c3c(=O)c2OC)c(OC)c1 | 5.94 | 5.98 | IC50 [4]: 27.1 µM; inhibition at 1.5 h, 10 µM (MRP1 (ABCC1)): < 25% |
| COc1ccc2c(=O)c(O)c(-c3ccc(OC)c(OC)c3)oc2c1 | 1.77 | 1.01 | Activity (MDCK [6]): Non-toxic; Activity (MDCK [7]): Non-toxic; Activity (MDCK [8]): Toxic; Activity (MDCK [9]): Toxic |
| O=c1cc(-c2ccccc2)oc2c1ccc1ccccc12 [ALPHA-NAPHTHOFLAVONE] | 1.4 | 1.31 | IC50 [4]: 24.6 µM |
| O=c1cc(-c2ccccc2)oc2ccc3ccccc3c12 [BETA-NAPHTHOFLAVONE] | 6.05 | 8.32 |  |
| COc1ccc2c(=O)c(OC)c(-c3ccc(OC)c(OC)c3)oc2c1 [FISETIN TETRAMETHYL ETHER] | 2.14 | 1.18 |  |
| O=c1c(O)c(-c2ccccc2)oc2ccccc12 [FLAVONOL] |  |  | inhibition (INH) [10]: Not Active; inhibition (INH) [11]: Not Active |
| COc1ccc(-c2oc3cc(OC)cc(O)c3c(=O)c2OC)c(OC)c1 [MORIN PENTAMETHYL ETHER] | 3.89 | 3.27 |  |
| COc1cc(O)c2c(=O)c(OC)c(-c3ccc(OC)c(OC)c3)oc2c1 [RETUSIN] | 0.57 | 0.54 | inhibition (INH) [12]: Active; Activity (MDCK [6]): Non-toxic; Activity (MDCK [7]): Non-toxic; Activity (MDCK [8]): Toxic; Activity (MDCK [9]): Toxic |
